Assay outcomes from PubChem BioAssay.
CHO parental Ca = counter-screen for OX1R antagonists: effect in parental CHO cells; parental CHO-K1, ATP-induced calcium, Fluo-8 fluorescence; AID 463079; inhibition, % at 5.6 µM; actives 0.63% (n = 330,000);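 active = inhibition above that plate's mean sample inhibition plus 3 SD, cut at about 26% in these data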;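 also: 0% = ATP-challenged DMSO wells and 100% = DMSO wells without ATP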
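Test system: untransfected parental CHO cell line; also added: ATP stimulus; dosing: 5.6 µM, single dose; signal: calcium-sensitive Fluo-8 fluorescence; measure: percent inhibition of ATP-evoked calcium rise, normalized to controls; benchmarks: low control ATP plus DMSO, high control DMSO only; replication: one well per compound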
OX1R antag-1 = blocks the human orexin 1 receptor | CHO/OX1R cells, Fluo-8 calcium fluorescence, orexin A | inhibition, % at 5 µM | O43613 | actives 0.43% (n = 330,000);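 active = inhibition above its plate's threshold, mean inhibition of all tested compounds on the plate plus 3 SD, cut at about 37% in these data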;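 also: 0% = orexin A challenge wells and 100% = SB-334867-A antagonist wells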
OX1R antag-2 = antagonists of human orexin 1 receptor (OX1R) | actives 1.8% (n = 330,000) | OX1R-expressing cells, FRET antagonist read-out | inhibition, % at 6.6 µM; in the data active = inhibition mostly above about 38%, no sharp cut-off; inactive = mostly below about 40%;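 also: 0% = agonist challenge alone and 100% = reference antagonist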
TAAR1 agonist = agonists of human TAAR1; activation, % at 3 µM; AID 624467; CHO RD-HGA16 TAAR1, Fluo-8 calcium fluorescence; vehicle wells 0%, saturating PEA agonist 100%; actives 0.99% (n = 360,000);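 active = activation above the mean activation of all test compounds in the run plus 3 SD, cut at about 38% in these data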
Target sequence (Q96RJ0 whole entry, looked up): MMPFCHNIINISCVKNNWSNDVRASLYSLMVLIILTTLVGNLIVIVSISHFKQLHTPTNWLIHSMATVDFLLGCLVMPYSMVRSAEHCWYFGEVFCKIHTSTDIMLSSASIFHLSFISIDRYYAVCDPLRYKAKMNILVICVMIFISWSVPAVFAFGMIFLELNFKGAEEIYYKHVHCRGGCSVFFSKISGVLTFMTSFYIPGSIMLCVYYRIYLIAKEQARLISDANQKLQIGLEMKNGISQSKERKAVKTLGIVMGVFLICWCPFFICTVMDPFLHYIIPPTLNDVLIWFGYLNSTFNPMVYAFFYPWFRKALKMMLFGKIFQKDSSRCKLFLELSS
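System: CHO RD-HGA16 cells carrying human TAAR1 plus Gα16; Incubation: 17-24 h seeding, 75 min 37 °C dye, 30 min RT; Measured by: Fluo-8 fluorescence, 5 s baseline then 140 s kinetic read; Control set: DMSO and PEA EC100; Replication: single well for each compound.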
TAAR1 antag = human TAAR1 antagonism | actives 1.5% (n = 360,000) | inhibition, % at 3 µM | CHO RD-HGA16 TAAR1, Fluo-8 calcium fluorescence, antagonist | Q96RJ0;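 active = inhibition above a per-plate cutoff, the mean inhibition of test compounds on that plate plus 3 SD, cut at about 49% in these data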;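 also: 0% = DMSO plus EC80 beta-PEA response and 100% = DMSO alone without agonist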
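test system = CHO RD-HGA16 cells bearing hTAAR1 | replication = singlicate | controls = DMSO-only wells and EC80 β-PEA-stimulated wells | reagent = EC80 β-phenethylamine stimulus | read-out basis = percent inhibition of PEA-evoked calcium signal, max/basal emission ratio | schedule = seeding 17-24 h prior, 75-min 37 °C, 30-min RT dye loading | signal = kinetic Fluo-8 calcium fluorescence measurement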
GPR7 antagonist = blocks human GPR7 receptor signaling. P48145. GPR7-expressing cells, fluorescence antagonist assay. inhibition, % at 4.4 µM. actives 1.1% (n = 290,000). AID 1861; in the data active = inhibition above about 16%, passing the limit was not always enough;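 also: cells stimulated with the agonist NPW; 0% = agonist with vehicle and 100% = vehicle without agonist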
Target sequence (P48145 whole entry, looked up): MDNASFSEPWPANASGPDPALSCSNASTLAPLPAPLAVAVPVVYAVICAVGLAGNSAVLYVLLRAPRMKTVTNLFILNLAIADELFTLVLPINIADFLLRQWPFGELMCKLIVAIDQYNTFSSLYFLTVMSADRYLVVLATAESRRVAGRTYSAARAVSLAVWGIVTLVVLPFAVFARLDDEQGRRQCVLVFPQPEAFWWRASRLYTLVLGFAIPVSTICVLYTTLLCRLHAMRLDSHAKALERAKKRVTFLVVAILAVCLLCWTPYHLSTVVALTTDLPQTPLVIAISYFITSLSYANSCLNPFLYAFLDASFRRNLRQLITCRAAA
* hit, by the source's call; / = no result given. Rows were chosen to be rich in hits. Some 4.6% of all compounds tested hit in one or more screens of this group.

SMILES | CHO parental Ca | OX1R antag-1 | OX1R antag-2 | TAAR1 agonist | TAAR1 antag | GPR7 antagonist
CN1CCCCC(NC(=O)c2cccs2)C1=O (centres undefined) | / | / | / | 0 | 20 | /
CCCCSc1ccc2nc(-c3ccc(C#N)cc3)cn2c1 | 1 | -34 | 22 | 19 | 50* | 11
Cc1ccc(C)c(S(=O)(=O)N2CCN(C(=O)/C=C/c3ccco3)CC2)c1 | -12 | -16 | 3 | -1 | 11 | /
COc1cccc2c1nc(C)c1cc(C)oc12 | -29 | -14 | 23 | 11 | -1 | -7
CN(C)c1ccc(/C=C2\CCC/C(=C\c3ccccc3)C2=O)cc1 | 51* | 37 | 24 | 19 | 18 | -1
COc1ccc2[nH]c(=O)c(CN(Cc3ccccc3OC)Cc3nnnn3CC3CCCO3)cc2c1 (centres undefined) | -31 | -16 | 45 | 1 | -13 | -14
Cc1ccc(N=Nc2c(=O)[nH]n3c(=O)cc(C)[nH]c23)cc1 | 10 | 1 | 55* | 3 | -4 | -1
COCC(C)NC(C(=O)Nc1ccc(Cl)c([N+](=O)[O-])c1)c1ccccc1 (centres undefined) | 81* | -18 | 11 | -1 | -16 | -5
Cn1nc(CC(=O)Nc2ccc3c(c2)OCCO3)c2ccccc2c1=O | 48* | 47* | 51 | 6 | 26 | 3
Cc1ccc(C)c(-c2cc(C(=O)Nc3nccs3)c3ccccc3n2)c1 | -21 | -10 | 10 | 15 | 51* | -13
Cc1ccc(NC(=O)CC2C(=O)NCCN2C(=O)c2ccc(F)cc2)cc1 (centres undefined) | -5 | -9 | 12 | 0 | -12 | -11
COC(=O)C[C@H]1C[C@H]2c3cc(NC(=O)CC4CC4)ccc3O[C@H]2[C@H](CO)O1 | / | / | / | 9 | -12 | /
CC1CCCC(C)N1C(=O)CSc1nnc(COc2ccccc2)n1-c1ccccc1 (centres undefined) | -17 | -20 | 37 | 0 | -14 | -6
COc1ccc(-c2cc(-c3c(O)c(OC)c4occc4c3OC)[nH]n2)cc1OC | -18 | 62* | 70* | -2 | 5 | -13
COc1ccc(C2NC(=O)N(C)C3=C2C(=O)CC(C)(C)C3)cc1OC (centres undefined) | -1 | -7 | 3 | 6 | -2 | -5
CCOc1ccccc1NC(=O)C1CCCN(S(=O)(=O)c2cccc3cccnc23)C1 (centres undefined) | -32 | -23 | 38* | 5 | 16 | -9
Cc1cccc(S(=O)(=O)NC(=O)C2(C)CCN2C(=O)C/C=C/c2ccccc2)c1 (centres undefined) | / | / | / | 0 | 12 | /
O=C(CCC(=O)N1CCOc2ccc(Cl)cc21)NCCCN1CCOCC1 | -3 | -11 | 12 | 2 | -1 | -5
O=S(=O)(c1ccccc1)N1CCC(O)(CSc2ccc(Cl)cc2)CC1 | 62* | 46* | 25 | 8 | 22 | -5
Cc1cc(C(=O)NCc2cccs2)ccc1[N+](=O)[O-] | -6 | 12 | 51 | 5 | 5 | -1
O=C(Oc1ccc2c(c1)OCO2)c1ccc(Br)c(S(=O)(=O)N2CCOCC2)c1 | -16 | -2 | 7 | 21 | 51* | -6
O=C(NCc1cccc(F)c1)c1cccc2c1C(=O)c1ccc(N3CCCC3)cc1S2(=O)=O | 3 | 9 | 20 | / | / | /
C#CCn1c(S(=O)(=O)Cc2ccc(F)cc2)nc(-c2ccccc2)c1-c1ccccc1 | -19 | -20 | 40* | 2 | 4 | -9
C#CCOCCOCCOCCNc1nc(N2CCN(C(=O)C([C@@H](C)CC)n3cc(C(N)CO)nn3)CC2)nc(N2CCN(C(=O)C([C@@H](C)CC)n3cc(C(N)COC(=O)C(F)(F)F)nn3)CC2)n1 (some centres undefined) | -10 | -8 | 12 | 5 | 8 | /
Cc1cc(C(=O)NC2CC(C)(C)Cc3c2cnn3-c2cccc(F)c2)n(C)n1 (centres undefined) | 0 | -25 | 17 | -1 | -25 | -12
SMILES | CHO parental Ca | OX1R antag-1 | OX1R antag-2 | TAAR1 agonist | TAAR1 antag | GPR7 antagonist
COc1ccc(CC(=O)Nc2ccc(S(=O)(=O)N(C)C3CCN(C)CC3)cc2)cc1 | -5 | -8 | 9 | 8 | 6 | /
Cc1ccccc1OCCn1c(C)nc2ccccc21 | 35* | 38 | 22 | 4 | 32 | 4
CN(C)C(=O)C1CCC(=O)N1Cc1cccs1 (centres undefined) | 6 | -14 | 9 | 3 | 0 | 16*
O=C1C2CC=CCC2C(=O)N1c1ccc(N2CCN(c3ccccn3)CC2)c([N+](=O)[O-])c1 (centres undefined) | 46* | 27 | 42 | 9 | 13 | 2
CC(C)NC(=S)N1CCN(c2ncccn2)CC1 | 6 | -4 | 9 | 2 | -1 | -5
O=C(NC(=O)c1ccccc1O)c1ccc(C(F)(F)F)cc1 | 6 | 9 | 24 | 12 | -7 | 9
Cc1ccc(CNC(=S)NC2CCC(C(C)(C)C)CC2)cc1 (centres undefined) | / | / | / | 0 | 6 | -22
Cc1cc(C)c(N=C2C(=O)Nc3ccccc32)c(C)c1 | -6 | 8 | 38* | 4 | -3 | 12
CC(C)Oc1cccc(C(=O)C2CCCN(Cc3cnc(N4CCCC4)s3)C2)c1 (centres undefined) | -16 | -44 | 8 | 31 | -26 | -2
CC(c1ccco1)N(C(=O)c1ccccc1NS(=O)(=O)c1ccc(Cl)cc1)c1ccccn1 (centres undefined) | -12 | -3 | 32 | 5 | -3 | -3
COC(=O)c1ccc(C)c(NC(=O)c2c(-c3ccccc3)noc2C)c1 | -12 | 10 | 38* | 1 | 8 | -6
CC(C)(C)c1ccc(CC(=O)N2CCC2(C)C(=O)NS(=O)(=O)c2cccs2)cc1 (centres undefined) | / | / | / | 1 | -37 | /
CCCCC(O)(CCCC)C(=O)N/N=C(\C)c1ccc(Cl)cc1 | -23 | -5 | 8 | -2 | -31 | 20*
CSc1ccc(Cn2c(C)c(C(=O)NCc3ccccc3C(F)(F)F)sc2=O)cc1 | / | / | / | 2 | 52* | /
O=S(=O)(NCc1ccncc1)c1ccc(F)c(F)c1 | / | / | / | 7 | 4 | /
CC(C)[C@H](NC(=O)c1ccco1)C(=O)OCc1cc(=O)n2c(n1)sc1ccccc12 | -14 | -26 | 8 | 11 | 45 | -13
CNC(=O)c1[nH]cnc1C(=O)N[C@@H](Cc1ccccc1)C(=O)OCc1ccccc1 | -1 | -28 | 22 | 13 | 59* | -16
CCCCCOC(=O)Nc1nnc(CCCCC)s1 | -21 | -35 | 7 | 1 | -1 | 19*
O=C(O)c1cnc(-c2ccccc2)nc1Sc1ccccc1Cl | 0 | -22 | 56* | -1 | -24 | -5
